Assay results from PubChem BioAssay AID449754 (Broad Institute, 2010).
Records with an inconclusive call do not appear. Calls of active or inactive are those of the source.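 How the source made its calls: active means compounds whose fitted caspase activation AC50 is no more than tenfold above the top tested dose; inconclusive means flat fit with 30 to 70% activity, or a failed fit; inactive means the rest.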

Tested on: MEF Bax/Bak KO A1-BIM, caspase-Glo luminescence, 3 h
Test: caspase signal in Bax-Bak null A1-BIM cells – cell-based, Bax-Bak knockout MEF, A1-2A-BIM, luminescence, counter-screen for A1 inhibitor project, dose response (AID 449754);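 further: counterscreen where caspase activation signals off-target toxicity not A1 inhibition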
In short: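 Material: Bax/Bak-knockout mouse embryonic fibroblasts expressing A1-2A-BIM; Quantity: 2500 cells per well, seeded one day before compound; Buffer or medium: RPMI-1640 growth medium with 10% FBS; Doses: 100 nL pinned compound per well; Times: 3 h compound at 37 °C, 1 h detection at RT; Signal: CaspaseGlo luminescence; Evaluation: caspase activity from luminescent signal.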

CCOC(=O)C(C(=O)OCC)c1cc(Br)c2noc3c2c1C(=O)c1ccccc1-3
AC50: > 35 µM (inactive)

Cc1c(CCOC(=O)c2ccc(N3CCOCC3)c([N+](=O)[O-])c2)sc[n+]1CC#N
AC50: > 35 µM (inactive)

CCOC(=O)CSC1=N/C(=C/c2ccc(-n3cncn3)cc2)C(=O)N1C(C)=O
AC50: > 35 µM (inactive)

COc1ccc(C(=O)/C=C/C(=O)N(CC(=O)NC2CCCCC2)Cc2cccs2)c(O)c1
AC50: > 35 µM (inactive)

CCC(Sc1nc2cc3c(cc2c(=O)n1Cc1ccco1)OCO3)C(=O)Nc1cccc(OC)c1 (stereo unspecified)
AC50: > 35 µM (inactive)

COC(=O)CSc1nc(N)c2c3c(sc2n1)C(c1ccccc1)SC(c1ccccc1)C3 (stereo unspecified)
AC50: > 35 µM (inactive)

CCc1ccccc1NC(=O)C(CC)Sc1nc2cc3c(cc2c(=O)n1Cc1ccco1)OCO3 (stereo unspecified)
AC50: > 35 µM (inactive)

O=C(Nc1ccc(O)c2c(=O)cc(-c3cccc(Cl)c3)oc12)c1cccc(Cl)c1
AC50: > 35 µM (inactive)

COc1ccc(-c2ccc3c(c2)S(=O)(=O)c2cccc(C(=O)NC[C@@H]4CCCO4)c2C3=O)cc1OC
AC50: > 35 µM (inactive)

CCS(=O)(=O)c1ncc(Cl)c(C(=O)Nc2ccccc2OC)n1
AC50: > 35 µM (inactive)

CN(C)CCN(C(=O)/C=C/c1cccs1)c1nc2c(F)cc(F)cc2s1
AC50: > 35 µM (inactive)

COc1ccc2c(-c3cc4ccc(OCc5ccc(F)cc5)cc4oc3=O)cc(=O)oc2c1
AC50: 36.6 µM

Cc1ccc(NC(=O)c2ccc(N/N=C/c3cccc(O)c3)c([N+](=O)[O-])c2)cc1
AC50: 27.3 µM

COc1cc(NC(=O)c2ccc(Cl)cc2Cl)ccc1-c1cc2ccccc2oc1=O
AC50: > 35 µM (inactive)

COc1cc2c(-c3ccccc3)c(C)oc2cc1/C=N/NC(N)=S
AC50: > 35 µM (inactive)

CCS(=O)(=O)c1ncc(Cl)c(C(=O)Nc2ccc(S(=O)(=O)N3CCC(C)CC3)cc2)n1
AC50: > 35 µM (inactive)

CC1=NNC(=O)/C1=C\c1cn(-c2ccccc2)nc1-c1ccccc1
AC50: 11 µM

CC(=O)Nc1ccc(NC(=O)C(=O)NCC(c2ccco2)N2CCc3ccccc32)cc1 (stereo unspecified)
AC50: 35.8 µM

Cc1ccc2nc(N(CCCN(C)C)C(=O)c3ccc(S(=O)(=O)N4CCc5ccccc5C4)cc3)sc2c1
AC50: > 35 µM (inactive)

COc1cc2ncnc(NCc3ccc(F)cc3)c2cc1OC
AC50: > 35 µM (inactive)

COc1ccc2c(c1)[nH]c1c(=O)n(/N=C/C3C(C)C=C(C)CC3C)c(=O)[nH]c12 (stereo unspecified)
AC50: > 35 µM (inactive)

CCOC(=O)C1=C(c2ccccc2)O/C(=C(/C#N)C(F)(F)F)S1
AC50: > 35 µM (inactive)

Cc1ccc2c(c1)c(C1=c3ccccc3=NC1=O)c(O)n2C
AC50: > 35 µM (inactive)

CC(=O)Nc1ccc(NC(=O)C(C)OC(=O)/C=C/c2cn(-c3ccccc3)nc2-c2cccnc2)cc1 (stereo unspecified)
AC50: 18.4 µM

COc1cc(NC(=O)c2ccccc2F)ccc1NC(=O)c1cc2ccccc2o1
AC50: > 35 µM (inactive)

Cc1cc(C)cc(NC(=O)/C(C#N)=C/c2cn(CC(=O)NCc3ccco3)c3ccccc23)c1
AC50: 6.71 µM

CC(C)c1cccc(-c2ccc3c(c2)S(=O)(=O)c2cccc(C(=O)NC4CCCC4)c2C3=O)c1
AC50: > 35 µM (inactive)

COc1ccc(-c2oc(=O)c3cc(OC)c(OC)cc3c2/C=C/c2cccc([N+](=O)[O-])c2)cc1
AC50: > 35 µM (inactive)

CCOC(=O)c1c(C)oc2c1c(CN1CCN(C(=O)OCC)CC1)c(O)c1ccccc12
AC50: 13 µM

Cc1cccc(Nc2nc(N)c([N+](=O)[O-])c(N3CCCC(C)C3)n2)c1 (stereo unspecified)
AC50: > 35 µM (inactive)

O=S1(=O)CCOC[C@H](CC2CCCCC2)N1Cc1cccc(Cl)c1
AC50: > 35 µM (inactive)

O=[N+]([O-])/C=C/c1cn(Cc2ccc(Cl)cc2)c2ccccc12
AC50: 20.7 µM

Cc1ccc(C)c(S(=O)(=O)NCC(=O)Nc2sc3c(c2C(N)=O)CCC(C)C3)c1 (stereo unspecified)
AC50: > 35 µM (inactive)

O=C1C2C3C=CC(CO)(O3)C2C(=O)N1c1ccc(-c2ccccc2)cc1 (stereo unspecified)
AC50: > 35 µM (inactive)

O=C(Nc1ccc2oc(-c3ccccc3)nc2c1)c1ccccc1F
AC50: > 35 µM (inactive)

CSC[C@@H]1NC(=S)N(c2ccc(C)cc2)C1=O
AC50: > 35 µM (inactive)
